G6PDH CS = inhibits Leuconostoc G6PDH, flagging false hits in G6PDH-based assays | Purified L. mesenteroides G6PDH, diaphorase/resazurin coupled fluorescence, 45 min | inhibition, % at 5 µM | 200,000 tested, 0.12% active; in the data active means inhibition above about 50%
HKDC1 inhibitor = inhibitors of human hexokinase HKDC1; AID 493160; 340,000 tested, 0.16% active; recombinant HKDC1, G6PDH/diaphorase resazurin coupled fluorescence; inhibition, % at 20 µM; Q2TB90;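 active means inhibition above about 35% when tested at 20 µM, limit read from the data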;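 further: plate controls were DMSO wells with enzyme for no effect and DMSO wells lacking enzyme for full effect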
Target sequence (Q2TB90 whole entry, looked up): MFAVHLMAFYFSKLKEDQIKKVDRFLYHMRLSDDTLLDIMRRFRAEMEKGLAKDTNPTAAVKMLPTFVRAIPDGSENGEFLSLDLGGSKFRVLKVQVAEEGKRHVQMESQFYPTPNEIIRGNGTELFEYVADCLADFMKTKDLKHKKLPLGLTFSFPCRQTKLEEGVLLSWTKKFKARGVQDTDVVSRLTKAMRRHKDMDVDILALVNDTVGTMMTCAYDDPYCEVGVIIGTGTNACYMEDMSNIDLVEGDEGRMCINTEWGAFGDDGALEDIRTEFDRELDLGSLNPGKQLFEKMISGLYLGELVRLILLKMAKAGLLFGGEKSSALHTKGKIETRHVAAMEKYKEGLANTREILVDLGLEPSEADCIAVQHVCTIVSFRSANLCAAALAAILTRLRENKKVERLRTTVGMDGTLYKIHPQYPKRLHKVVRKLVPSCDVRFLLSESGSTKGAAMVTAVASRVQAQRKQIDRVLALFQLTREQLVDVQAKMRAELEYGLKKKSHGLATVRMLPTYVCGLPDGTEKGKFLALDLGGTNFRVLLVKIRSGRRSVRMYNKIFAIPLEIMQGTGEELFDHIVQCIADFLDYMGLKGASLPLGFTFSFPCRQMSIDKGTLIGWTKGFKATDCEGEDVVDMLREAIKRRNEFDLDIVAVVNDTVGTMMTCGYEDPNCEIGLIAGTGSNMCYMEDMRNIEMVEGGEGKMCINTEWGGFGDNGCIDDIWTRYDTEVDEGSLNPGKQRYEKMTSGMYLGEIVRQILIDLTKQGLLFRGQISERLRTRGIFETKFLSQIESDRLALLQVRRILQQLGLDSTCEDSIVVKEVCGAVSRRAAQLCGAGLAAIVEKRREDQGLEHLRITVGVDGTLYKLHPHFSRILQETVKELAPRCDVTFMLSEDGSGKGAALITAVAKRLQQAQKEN
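Material – in-house recombinant HK5 (HKDC1) enzyme · Quantity – HKDC1 at 5 µg/mL · Buffer or medium – pH 8.0 Tris buffer with 10 mM MgCl2 · Reagent – glucose with 1 mM ATP · Dosing – single 20 µM dose · Times – reaction time 90 min, room temperature, protected from light · Technique – resorufin fluorescence at 613 nm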
Diaphorase act = activates diaphorase or chemically reduces, flagging diaphorase assay artifacts | Diaphorase/resazurin coupled assay, resorufin fluorescence, 16 min; stronger effect = higher value; 1 = vehicle wells, 0 = NADH-free wells | activation factor at 20 µM | 190,000 tested, 0.005% active | AID 1229;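 active means diaphorase activity raised at least twofold by the compound at 20 µM; inactive means activation factor below 2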
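Assay system: bacterial diaphorase enzyme (C. kluyveri) / Input: enzyme 0.07 U/mL final / Medium: 50 mM HEPES pH 7.4 with 4.542 mM MgCl2, 0.005% Tween 20 / Doses: single compound dose of 20 µM, 1% DMSO final / Incubation: 16 min enzyme reaction, ambient temperature / Signal: fluorescence, excitation 544 nm and emission 590 nm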
Diaphorase inh = inhibits diaphorase or chemically oxidizes, flagging diaphorase assay artifacts | inhibition, % at 20 µM | 190,000 tested, 0.69% active | diaphorase resazurin-to-resorufin fluorescence, NADH, 16 min; bacterial (C. kluyveri) enzyme, not human | AID 1217;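 active means primary screen inhibition at 20 µM above a set limit, cut at about 50% in these data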;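 further: plate controls were DMSO with full reaction for no effect and wells lacking NADH for full effect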
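material = Clostridium kluyveri diaphorase enzyme | amount = 0.14 U/mL diaphorase, enzyme working solution | schedule = incubation 16 min, room temperature | detection = fluorescence of resorufin formed from resazurin, Ex 544/Em 590 nm | benchmarks = positive control minus NADH, DMSO neutral control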
PfG6PD inh = PfG6PD (Plasmodium falciparum) enzyme inhibition | PfGluPho enzyme, NADPH resazurin-diaphorase fluorescence | 350,000 tested, 0.78% active | inhibition, % at 20 µM | AID 504690;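 active means inhibition reaching at least a set limit at 20 µM in the primary screen, cut at about 59% in these data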;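 further: 0% = DMSO wells with substrate and 100% = DMSO wells lacking glucose-6-phosphate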
PfG6PD confirm = PfG6PD inhibition, single-dose confirmed; 2,400 tested, 34% active; shares compounds with PfG6PD inh; recombinant PfGluPho, NADPH-diaphorase-resazurin fluorescence; inhibition, % at 20 µM;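 active means inhibition of at least 50% at 20 µM in any single replicate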;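 further: 0% = DMSO with substrate and 100% = DMSO lacking glucose-6-phosphate substrate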
Diaph ctr 10uM = diaphorase inhibition or oxidation at 10 uM NADPH | shares compounds with PfG6PD inh | diaphorase-coupled resazurin reduction, fluorescence, NADPH 10 uM | inhibition, % at 20 µM | 820 tested, 39% active | AID 504862;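 active means average inhibition reaching 50% or more with the compound at 20 µM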;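 further: resorufin red fluorescence formed as diaphorase reduces resazurin using NADPH; 0% = DMSO with enzyme and 100% = DMSO without enzyme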
Diaph ctr 30uM = counter-screen for P. falciparum G6PD inhibitors: diaphorase inhibitors, oxidizers. shares compounds with PfG6PD inh. Diaphorase/resazurin coupled assay, resorufin fluorescence, 30 uM NADPH. inhibition, % at 20 µM. 820 tested, 29% active. AID 504863;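 active means inhibition averaging 50% or more, tested at 20 µM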;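 further: 0% = DMSO with enzyme and 100% = DMSO wells lacking diaphorase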
Active calls of the source: *; . = no result given. Compounds with a hit are over-represented: about 1.3% of the library has one in this group of screens.

SMILES	G6PDH CS	HKDC1 inhibitor	Diaphorase act	Diaphorase inh	PfG6PD inh	PfG6PD confirm	others
O=C(CSc1nnc(SCc2ccccc2)s1)N/N=C/c1c[nH]c2ccccc12	1.1	-2.8	0.8	22.0	23.8	.
O=C(CN1CCN(c2ccc(O)cc2)CC1)Nc1cc(S(=O)(=O)N2CCCCC2)ccc1Cl	-2.1	10.9	0.8	24.7	55.7	.
O=C(CN(Cc1ccco1)C(=O)c1ccccc1)Nc1ccc(Cl)c(Cl)c1	-1.3	3.5	0.7	26.3	62.3*	17.9
O=C(Nc1ccc2c(c1)CCC2)c1cc2ccccc2o1	6.8	5.4	0.9	14.4	88.0*	4.7
CN1C(=O)/C(=C/c2ccccc2OCc2ccccc2)NC1=S	10.9	18.6	0.8	18.8	2.9	.
O=S(=O)(c1cccs1)N1CN(Cc2ccccc2)c2nc3ccccc3nc21	-2.0	3.1	0.7	30.7	39.9	.
Cc1ccc(/C=C/C(=O)NCc2ccc(S(N)(=O)=O)cc2)o1	20.1	-3.5	0.8	21.7	67.8*	58.4*	Diaph ctr 10uM=-18.7;Diaph ctr 30uM=-2.5
Cc1ccc(NC2=C/C(=N/S(=O)(=O)c3cccs3)c3ccccc3C2=O)cc1C	32.4	14.6	0.9	11.0	-2.9	.
COc1ccccc1NC(=O)c1ccc2[nH]c(C)c(C)c2c1	.	-4.0	.	.	81.2*	32.3
CCc1ccccc1NC(=O)CN1CCN(CC(=O)NCc2ccc(Cl)cc2)CC1	.	3.0	.	.	16.1	.
Cc1ccc(NC(=O)c2cc([N+](=O)[O-])ccc2N2CCOCC2)cc1S(=O)(=O)N(C)C	.	3.0	.	.	78.1*	35.2
Clc1ccc2[nH]cc(-c3nnnn3-c3ccccc3)c2c1	4.0	7.5	0.7	25.6	96.5*	36.4
O=C(CSc1nnc(SCc2ccccc2Cl)s1)N/N=C/c1c[nH]c2ccccc12	-49.0	-4.3	0.8	23.0	88.8*	37.2
N#Cc1cc(Cl)c(N2CCOCC2)cc1C#N	3.6	-3.8	1	-3.1	3.5	.
Cc1ccc(-n2c(N)c(C(=O)NCc3cccnc3)sc2=S)cc1	12.8	-6.7	1	-0.6	67.5*	6.9
COc1ccc(-n2c(C)cc(C(=O)CSc3nnc(-c4ccoc4C)n3C)c2C)cc1	5.3	-1.1	0.8	16.9	66.7*	45.5
CCn1ncc(S(=O)(=O)Nc2cc(Cl)ccc2C)c1C	.	-1.7	.	.	-2.5	.
Cc1nc(SCC(=O)Nc2ccc3[nH]c(=O)[nH]c3c2)nc(C)c1C	.	-0.3	.	.	64.4*	7.8
Cc1ccsc1/C=N\NC(=O)CC(=O)NCc1ccccc1	5.8	8.0	0.9	14.7	86.2*	72.8*	Diaph ctr 10uM=60.8*;Diaph ctr 30uM=40.9
Cc1ccc(NC2CCCN(C(=O)CSc3ccncc3)C2)cc1C (stereo not drawn)	.	3.3	.	.	13.5	.
CC(=O)N1C(=O)/C(=C2\SC(=S)N(NS(=O)(=O)c3ccc(C)cc3)C2=O)c2ccccc21	31.9	17.0	0.9	10.6	-13.7	.
COc1ccc(C)cc1-n1nnnc1SCC(=O)NC1CCS(=O)(=O)C1 (stereo not drawn)	.	-2.6	.	.	4.9	.
CC1=NN(c2nc(N)nc(/C(C#N)=C/c3ccc([N+](=O)[O-])o3)n2)C(C)(C)C1	.	31.0	.	.	69.1*	26.0
Cc1cc(Nc2ccc([N+](=O)[O-])cc2)nc2ccccc12	19.4	-7.9	0.9	13.0	9.3	.
CC(C)CN(C(=O)c1ccc(C(F)(F)F)cc1)c1c(N)n(CC(C)C)c(=O)[nH]c1=O	.	0.1	.	.	8.3	.
SMILES	G6PDH CS	HKDC1 inhibitor	Diaphorase act	Diaphorase inh	PfG6PD inh	PfG6PD confirm	others
O=C(CC(=O)N/N=C/c1c(F)cccc1Cl)NCc1ccccc1	1.1	-1.6	1	2.0	77.4*	67.1*	Diaph ctr 10uM=62.4*;Diaph ctr 30uM=51.7*
CC1CCCC2(C1)NC(=S)N(c1ccccc1)N2 (stereo not drawn)	5.5	-4.6	1	3.4	3.2	.
O=C1Nc2ccc(S(=O)(=O)NCc3ccco3)c3cccc1c23	.	21.8	.	.	62.9*	43.5
O=c1[nH]c(CN2CCN(c3ccc(O)cc3)CC2)nc2scc(-c3ccc(Cl)cc3)c12	11.4	18.9	0.7	31.0	78.5*	21.7
O=C(Cn1cc(COc2c(F)c(F)cc(F)c2F)nn1)c1ccc(O)cc1	.	23.9	.	.	8.3	.
N#Cc1ccc(COC(=O)CCc2c[nH]c3ccccc23)cc1	.	3.0	.	.	9.7	.
S=C(NCCc1ccccc1)Nc1ccccn1	1.7	-9.4	0.8	17.2	15.9	.
Cn1c(=O)c2[nH]c(-c3ccccc3)c(O)c2n(C)c1=O	-3.4	0.6	0.5	47.4	71.0*	59.3*	Diaph ctr 10uM=-2.5;Diaph ctr 30uM=9.5
O=C(OCC(O)CO)c1ccccc1Nc1ccnc2cc(Cl)ccc12 (stereo not drawn)	.	4.4	.	.	81.7*	30.8
O=c1[nH]c(=O)c2[nH]c(=S)n(-c3ccccc3)c2[nH]1	.	-5.9	.	.	63.8*	37.1
COc1ccc(N2C(=S)N(C(=O)c3ccccc3)C(=Nc3ccccc3)C2=Nc2ccccc2)cc1	.	-12.2	.	.	64.2*	31.3
Cn1c(=O)[nH]c(=O)c2c1nc(SCC(=O)O)n2CCc1ccccc1	13.4	-5.9	0.9	5.1	62.8*	9.5
COc1ccccc1Nc1ccc(NS(=O)(=O)c2ccc(C(C)=O)cc2)cc1	.	4.8	.	.	-14.4	.
CCOC(=O)c1cc2c(=O)n3ccccc3nc2n(CCOC)c1=NC(=O)c1ccncc1	-6.2	-7.7	0.9	6.6	-2.8	.
O=C1Nc2cc(C(=O)NCCCN3CCCC3)ccc2S/C1=C/c1ccccc1F	.	7.9	.	.	26.4	.
Nc1cc2c3ccccc3ccc2c2ccccc12	.	26.7	.	.	52.4	.
O=C(CN1CCN(c2ccc(O)cc2)CC1)Nc1cc(S(=O)(=O)N2CCCC2)ccc1Cl	6.5	11.6	0.8	22.9	66.5*	30.2
COc1ccc(Nc2ccc(Nc3ccc(OC)cc3)nn2)cc1	-16.3	8.3	1	1.1	-0.2	.
Oc1c(Cl)cc(Cl)cc1C=Nc1cc(C(F)(F)F)ccc1N1CCc2ccccc2C1	.	8.8	.	.	72.2*	-7.8
O=C(Nc1cccc(Br)c1)c1cc2ccccc2o1	3.9	-4.7	0.8	18.8	97.2*	33.6
NC(=O)CSc1nnc(-c2ccccc2Br)n1-c1cccc(C(F)(F)F)c1	13.2	-5.2	0.9	8.6	69.1*	59.3*	Diaph ctr 10uM=59.5*;Diaph ctr 30uM=54.7*
COc1cc2c(cc1OC)C(=O)C(Br)CC2 (stereo not drawn)	.	.	.	.	112.3*	106.0*	Diaph ctr 10uM=100.9*;Diaph ctr 30uM=98.4*
CCCn1c(CN2CCN(C(=O)OCC)CC2)nc2cc(NC(=O)CC)ccc21	.	-6.3	.	.	-0.1	.
N#CC1=C2SCN(Cc3ccco3)CN2C(=O)CC1c1ccc(Cl)cc1 (stereo not drawn)	29.3	16.7	0.6	42.9	54.2	.
COc1cc(OC)cc(C(=O)NC2CC(C)(C)NC(C)(C)C2)c1	.	-4.6	.	.	-18.2	.
O=S(=O)(NCC1(N2CCOCC2)CCCCC1)c1ccc(Cl)cc1C(F)(F)F	.	-0.9	.	.	5.9	.

Compound activity: PubChem, Sanford-Burnham Center for Chemical Genomics
